Source: ChEMBL document CHEMBL1153905, “Functionalized 3-benzylidene-indolin-2-ones: inducers of NAD(P)H-quinone oxidoreductase 1 (NQO1) with antiproliferative activity” (Bioorg Med Chem, 2009)

Legend:
CYP1A1 [1] = target: T1, CYP1A1 (Mus musculus, UniProt P00184); assay: Induction of CYP1A1 activity in mouse Hepa-1c1c7 cells assessed as induction ratio at 0.5 uM after 48 hrs by EROD assay relative to control; assay type: ADME, cell-based
T1 sequence (P00184 whole entry): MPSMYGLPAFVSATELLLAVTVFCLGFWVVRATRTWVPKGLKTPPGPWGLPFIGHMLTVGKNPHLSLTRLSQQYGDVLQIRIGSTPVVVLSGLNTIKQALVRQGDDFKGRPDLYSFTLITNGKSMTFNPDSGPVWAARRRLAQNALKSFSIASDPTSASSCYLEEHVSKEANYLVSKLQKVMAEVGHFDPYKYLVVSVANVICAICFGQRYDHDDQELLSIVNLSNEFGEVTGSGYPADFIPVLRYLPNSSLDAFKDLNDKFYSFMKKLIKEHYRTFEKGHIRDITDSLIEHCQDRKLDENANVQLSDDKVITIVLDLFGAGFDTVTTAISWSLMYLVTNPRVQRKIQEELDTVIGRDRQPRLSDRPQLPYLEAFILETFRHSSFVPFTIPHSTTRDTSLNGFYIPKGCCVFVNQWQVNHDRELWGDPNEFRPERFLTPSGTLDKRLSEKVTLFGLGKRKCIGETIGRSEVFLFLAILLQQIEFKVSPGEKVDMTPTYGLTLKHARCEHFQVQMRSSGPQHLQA
Summary of the method: (§1)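 About 10,000 Hepa1c1c7 cells/well cultured 24 h, then compound (0.5% DMSO final) for 48 h, at roughly 4 × the concentration doubling NQO1 activity. After PBS wash, cells given 5 µM 7-ethoxyresorufin plus 2 mM salicylamide, 37 °C, 40 min; resorufin fluorescence ex 530/em 590 nm, corrected for compound fluorescence. Ratio = (treated − blank)/(DMSO control − blank); mean ± SD, n = 3.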

HCT-116 [2] = assay: Antiproliferative activity against human HCT116 cells after 72 hrs by MTT assay; assay type: functional, cell-based; details: HCT-116, 72 h
Summary of the method: (§2)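 Cells seeded at 10,000 (MCF7), 4000 (HCT116) or 5000 (CCL186) per well and grown 24 h; MCF7 and CCL186 in EMEM with pyruvate, glutamine, 10% FBS; HCT116 in McCoy's 5A with 10% FBS. Compounds from DMSO stocks (≤1% DMSO final), 72 h exposure; MTT 0.5 mg/ml for 3 h, formazan in DMSO read at 590 nm. IC50 from sigmoidal survival curve, three separate occasions.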

MCF7 [3] = assay: Antiproliferative activity against human MCF7 cells after 72 hrs by MTT assay; assay type: functional, cell-based; details: MCF7, 72 h; summary of the method: as §2
[4] = Antiproliferative activity against human CCL186 cells after 72 hrs by MTT assay; assay type: cell-based; details: CCL186, 72 h; summary of the method: as §2
MCF7 [5] = assay: Selectivity ratio of IC50 for human CCL186 cells to IC50 for human MCF7 cells
Summary of the method: (§3)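 MTT assay. MCF7 and CCL186 cells were grown in EMEM/10% FBS, HCT116 in McCoy's 5A/10% FBS. Seeding was 10,000 (MCF7), 4000 (HCT116) and 5000 (CCL186) cells per well, 24 h. Compound exposure was 72 h, DMSO ≤1% final. MTT 0.5 mg/ml for 3 h, formazan dissolved in DMSO, A590. IC50 came from sigmoidal survival curves, with 3 separate occasions per concentration. Ratio = IC50 CCL186 / IC50 of the cancer line.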

[6] = Selectivity ratio of IC50 for human CCL186 cells to IC50 for human HCT116 cells; assay type: ADME, cell-based, HCT-116; details: CCL186 cells and HCT116 cells, read-out: Ratio IC50; summary of the method: as §3
HCT-116 [7] = assay: Cell cycle arrest in human HCT116 cells released from G1 block assessed as accumulation at sub G1 phase at 2.5 uM after 24 hrs by flow cytometry; assay type: functional
HCT-116 [8] = assay: Cell cycle arrest in human HCT116 cells released from G2 block assessed as accumulation at sub G1 phase at 2.5 uM after 24 hrs by flow cytometry; assay type: functional
HCT-116 [9] = assay: Cell cycle arrest in human HCT116 cells released from G1 block assessed as accumulation at G1 phase at 2.5 uM after 24 hrs by flow cytometry; assay type: functional
HCT-116 [10] = assay: Cell cycle arrest in human HCT116 cells released from G2 block assessed as accumulation at G1 phase at 2.5 uM after 24 hrs by flow cytometry; assay type: functional
HCT-116 [11] = assay: Cell cycle arrest in human HCT116 cells released from G1 block assessed as accumulation at S phase at 2.5 uM after 24 hrs by flow cytometry; assay type: functional
HCT-116 [12] = assay: Cell cycle arrest in human HCT116 cells released from G2 block assessed as accumulation at S phase at 2.5 uM after 24 hrs by flow cytometry; assay type: functional
HCT-116 [13] = assay: Cell cycle arrest in human HCT116 cells released from G1 block assessed as accumulation at G2/M phase at 2.5 uM after 24 hrs by flow cytometry; assay type: functional
[14] = Cytotoxicity against mouse Hepa-1c1c7 cells after 48 hrs by MTT assay; assay type: cell-based; details: hepa-1c1c7, 48 h
Summary of the method: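 Murine hepatoma cells in α-MEM with 10% heat- and charcoal-treated fetal calf serum, passages 6–17; MTT read-out as for the cancer lines but with 48 h compound exposure. Highest concentration tested 25 µM. IC50 from survival-versus-concentration curve; mean and SD, n = 3.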

[15] = target: NAD(P)H dehydrogenase [quinone] 1 (Mus musculus) (UniProt Q64669); assay: Induction of NQO1 activity in mouse Hepa-1c1c7 cells assessed as induction ratio at 0.5 uM after 48 hrs by MTT assay relative to control; assay type: cell-based
Summary of the method: (§4)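 Hepa1c1c7 cells, 10,000 per well, 24 h, were then treated 48 h (DMSO ≤0.5%). Digitonin/EDTA lysates were assayed for menadione-dependent MTT-formazan formation using a G6P/G6PDH NADPH-generating mix with FAD at pH 7.4. The reaction ran 5 min, was stopped with dicoumarol, and read at A590. Degree of induction = (A test − blank)/(A control − blank). Ratios were read off the induction–concentration plot at the EROD test concentration.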

HCT-116 [16] = assay: Cell cycle arrest in human HCT116 cells released from G2 block assessed as accumulation at G2/M phase at 2.5 uM after 24 hrs by flow cytometry; assay type: functional
HCT-116 [17] = assay: Cell cycle arrest in human HCT116 cells released from G1 block assessed as accumulation at sub G1 phase at 10 uM after 24 hrs by flow cytometry; assay type: functional
HCT-116 [18] = assay: Cell cycle arrest in human HCT116 cells released from G2 block assessed as accumulation at sub G1 phase at 10 uM after 24 hrs by flow cytometry; assay type: functional
HCT-116 [19] = assay: Cell cycle arrest in human HCT116 cells released from G1 block assessed as accumulation at G1 phase at 10 uM after 24 hrs by flow cytometry; assay type: functional
HCT-116 [20] = assay: Cell cycle arrest in human HCT116 cells released from G2 block assessed as accumulation at G1 phase at 10 uM after 24 hrs by flow cytometry; assay type: functional
HCT-116 [21] = assay: Cell cycle arrest in human HCT116 cells released from G1 block assessed as accumulation at S phase at 10 uM after 24 hrs by flow cytometry; assay type: functional
HCT-116 [22] = assay: Cell cycle arrest in human HCT116 cells released from G2 block assessed as accumulation at S phase at 10 uM after 24 hrs by flow cytometry; assay type: functional
HCT-116 [23] = assay: Cell cycle arrest in human HCT116 cells released from G1 block assessed as accumulation at G2/M phase at 10 uM after 24 hrs by flow cytometry; assay type: functional
HCT-116 [24] = assay: Cell cycle arrest in human HCT116 cells released from G2 block assessed as accumulation at G2/M phase at 10 uM after 24 hrs by flow cytometry; assay type: functional
[25] = target: NAD(P)H dehydrogenase [quinone] 1 (Mus musculus) (UniProt Q64669); assay: Induction of NQO1 activity in mouse Hepa-1c1c7 cells assessed as induction ratio at 0.05 uM after 48 hrs by MTT assay relative to control; assay type: cell-based; summary of the method: as §4
CYP1A1 [26] = target: T1, CYP1A1; assay: Induction of CYP1A1 activity in mouse Hepa-1c1c7 cells assessed as induction ratio at 0.05 uM after 48 hrs by EROD assay relative to control; assay type: ADME, cell-based; summary of the method: as §1
[27] = target: NAD(P)H dehydrogenase [quinone] 1 (Mus musculus) (UniProt Q64669); assay: Induction of NQO1 activity in mouse Hepa-1c1c7 cells assessed as drug level required to double basal enzyme activity after 48 hrs by MTT assay; assay type: cell-based
Summary of the method: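 Hepa1c1c7 cells were grown in α-MEM with charcoal-treated FCS, 10,000 per well, 24 h. Compound was given 48 h (DMSO ≤0.5%) over a 10–100-fold range below cytotoxic levels, up to 25 µM. Cells were lysed with digitonin/EDTA. NQO1 was assayed by menadione-driven MTT reduction (G6P/G6PDH/NADP, FAD, Tris pH 7.4), quenched with dicoumarol, A590. CD is the concentration doubling basal activity, taken from the induction–concentration plot; mean ± SD, n = 3.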

[28] = target: NAD(P)H dehydrogenase [quinone] 1 (Mus musculus) (UniProt Q64669); assay: Induction of NQO1 activity in mouse Hepa-1c1c7 cells assessed as induction ratio at 1 uM after 48 hrs by MTT assay relative to control; assay type: cell-based; summary of the method: as §4
CYP1A1 [29] = target: T1, CYP1A1; assay: Induction of CYP1A1 activity in mouse Hepa-1c1c7 cells assessed as induction ratio at 1 uM after 48 hrs by EROD assay relative to control; assay type: ADME, cell-based; summary of the method: as §1

NAD(P)H dehydrogenase [quinone] 1 (Mus musculus), sequence (Q64669 whole entry): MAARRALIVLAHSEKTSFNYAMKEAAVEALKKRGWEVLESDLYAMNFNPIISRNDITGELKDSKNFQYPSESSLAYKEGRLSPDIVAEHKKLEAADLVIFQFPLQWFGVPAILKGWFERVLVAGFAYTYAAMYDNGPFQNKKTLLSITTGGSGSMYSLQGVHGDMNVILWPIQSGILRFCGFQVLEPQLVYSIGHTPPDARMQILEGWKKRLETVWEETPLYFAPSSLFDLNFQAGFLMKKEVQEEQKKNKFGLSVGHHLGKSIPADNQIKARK

COc1cccc(/C=C2/C(=O)Nc3cc(OC)ccc32)c1
fold induction at 48 h, 0.5 µM (CYP1A1 [1]): 1.13
IC50 (HCT-116 [2]): 1.2 µM
IC50 (MCF7 [3]): 1.3 µM
IC50 [4]: 1.8 µM
Ratio IC50 (MCF7 [5]): 1.5
selectivity ratio [6]: 1.4
Activity (HCT-116 [7]): 4.22%
Activity (HCT-116 [8]): 30.54%
Activity (HCT-116 [9]): 10.56%
Activity (HCT-116 [10]): 26.01%
Activity (HCT-116 [11]): 13.81%
Activity (HCT-116 [12]): 15.36%
Activity (HCT-116 [13]): 71.54%
IC50 [14]: 9.8 µM
Ratio [15]: 3.08
Activity (HCT-116 [16]): 43.57%

COc1ccc(OC)c(/C=C2/C(=O)Nc3ccccc32)c1
IC50 (HCT-116 [2]): 5.1 µM
IC50 (MCF7 [3]): 7.7 µM
IC50 [4]: 18.1 µM
Ratio IC50 (MCF7 [5]): 3.5
selectivity ratio [6]: 2.4
Activity (HCT-116 [17]): 2.64%
Activity (HCT-116 [18]): 9.83%
Activity (HCT-116 [19]): 24.24%
Activity (HCT-116 [20]): 39.33%
Activity (HCT-116 [21]): 26.68%
Activity (HCT-116 [22]): 16.68%
Activity (HCT-116 [23]): 46.51%
Activity (HCT-116 [24]): 34.26%
IC50 [14]: > 25 µM
Ratio [25]: 3.32
fold induction at 48 h, 0.05 µM (CYP1A1 [26]): 3.08

C[S+]([O-])CCCCN=C=S (stereo not given) [SULFORAPHANE]
CD [27]: 0.26 µM
Ratio [28]: 3.89
fold induction at 48 h, 1 µM (CYP1A1 [29]): 0.92
